Here are results for seven compounds from ChEMBL document CHEMBL4270613, “Design, synthesis, biological evaluation and structure-activity relationship of sophoridine derivatives bearing pyrrole or indole scaffold as potential antitumor agents” (Eur J Med Chem, 2018).

Active and inactive are the calls of the source. The rule behind the calls is not given here.

In data set [1] the test system is HepG2. Kind of data set: Induction of apoptosis in human HepG2 cells assessed as live cells at 1.5 uM after 24 hrs by Annexin V-FITC/propidium iodide staining based flow cytometry (reference value: 96.2%). Type of data set: functional. The gist of the method:
(§1)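 HepG2 treated at 0, 0.75, 1.5 and 3 µM for 24 h, then Annexin V-FITC/PI dual staining and quantification by flow cytometry.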
Background: Flow cytometry measures light scatter and fluorescence of single cells or particles in a stream.

The subject of data set [2] is HepG2. Kind of data set: Antiproliferative activity against human HepG2 cells after 72 hrs by MTT assay. Type of data set: functional, cell-based. As to conditions: HepG2, 72 h. A general note: Formazan colour is commonly taken as a measure of viable cells.
Another data set has as its system HeLa. Kind of data set: Antiproliferative activity against human HeLa cells after 72 hrs by MTT assay. Type of data set: functional, cell-based.
Data set [3] deals with HepG2. Briefly: Antitumor activity against human HepG2 cells xenografted in nude mouse assessed as tumor growth inhibition at 40 mg/kg for 25 days. Type of data set: functional, organism-based. In short, it runs like this: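 HepG2 xenografts were grown in nude mice and dosed at 40 mg/kg alongside a vehicle group. Tumour volume and body weight were recorded every 2 days. At the end, tumours were excised and weighed. Groups were compared with the vehicle group.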
(In general: A xenograft is tissue or cells of one species grown in another, often human tumour cells in immunodeficient mice.)

The subject of data set [4] is HepG2. Kind of data set: Induction of apoptosis in human HepG2 cells assessed as early apoptotic cells at 0.75 uM after 24 hrs by Annexin V-FITC/propidium iodide staining based flow cytometry (reference value: 1%). In kind it is functional. The gist of the method:
as §1

The subject of data set [5] is HepG2. Briefly: Induction of apoptosis in human HepG2 cells assessed as necrotic cells at 3 uM after 24 hrs by Annexin V-FITC/propidium iodide staining based flow cytometry (reference value: 1.18%). Type of data set: functional. In short, it runs like this:
as §1

The test system of data set [6] is HepG2. Kind of data set: Induction of apoptosis in human HepG2 cells assessed as live cells at 0.75 uM after 24 hrs by Annexin V-FITC/propidium iodide staining based flow cytometry (reference value: 96.2%). Type of data set: functional. In short, it runs like this:
as §1

Data set [7] has as its system HepG2. Kind of data set: Upregulation of cleaved caspase-3 protein expression in human HepG2 cells at 0.75 to 3 uM after 24 hrs by Western blot analysis. In kind it is functional, cell-based. In short, it runs like this:
(§2)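 HepG2 treated at 0, 0.75, 1.5 and 3 µM for 24 h, then western blot for Bax, Bcl-2 and cleaved caspase-3.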

Data set [8] deals with HepG2. Briefly: Induction of apoptosis in human HepG2 cells assessed as late apoptotic cells at 0.75 uM after 24 hrs by Annexin V-FITC/propidium iodide staining based flow cytometry (reference value: 1.6%). In kind it is functional. The gist of the method:
as §1

The next data set concerns SMMC-7721. Briefly: Antiproliferative activity against human SMMC7721 cells after 72 hrs by MTT assay. In kind it is functional, cell-based. As to conditions: SMMC-7721, 72 h.
The next data set has as its system Mus musculus. Briefly: Toxicity in nude mouse xenografted with human HepG2 cells assessed as change in body weight at 40 mg/kg for 25 days. In kind it is organism-based. As to conditions: in vivo, 600 h. The gist of the method:
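Nude mice bearing HepG2 xenografts dosed at 40 mg/kg against vehicle; body weight and tumor volume measured every 2 days; tumors weighed at end.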

Data set [9] concerns HepG2. Briefly: Induction of apoptosis in human HepG2 cells assessed as early apoptotic cells at 3 uM after 24 hrs by Annexin V-FITC/propidium iodide staining based flow cytometry (reference value: 1%). In kind it is functional. In short, it runs like this: as §1
The target of data set [10] is T1, DNA topoisomerase 1 (Homo sapiens) (UniProt P11387).
T1 sequence (whole entry): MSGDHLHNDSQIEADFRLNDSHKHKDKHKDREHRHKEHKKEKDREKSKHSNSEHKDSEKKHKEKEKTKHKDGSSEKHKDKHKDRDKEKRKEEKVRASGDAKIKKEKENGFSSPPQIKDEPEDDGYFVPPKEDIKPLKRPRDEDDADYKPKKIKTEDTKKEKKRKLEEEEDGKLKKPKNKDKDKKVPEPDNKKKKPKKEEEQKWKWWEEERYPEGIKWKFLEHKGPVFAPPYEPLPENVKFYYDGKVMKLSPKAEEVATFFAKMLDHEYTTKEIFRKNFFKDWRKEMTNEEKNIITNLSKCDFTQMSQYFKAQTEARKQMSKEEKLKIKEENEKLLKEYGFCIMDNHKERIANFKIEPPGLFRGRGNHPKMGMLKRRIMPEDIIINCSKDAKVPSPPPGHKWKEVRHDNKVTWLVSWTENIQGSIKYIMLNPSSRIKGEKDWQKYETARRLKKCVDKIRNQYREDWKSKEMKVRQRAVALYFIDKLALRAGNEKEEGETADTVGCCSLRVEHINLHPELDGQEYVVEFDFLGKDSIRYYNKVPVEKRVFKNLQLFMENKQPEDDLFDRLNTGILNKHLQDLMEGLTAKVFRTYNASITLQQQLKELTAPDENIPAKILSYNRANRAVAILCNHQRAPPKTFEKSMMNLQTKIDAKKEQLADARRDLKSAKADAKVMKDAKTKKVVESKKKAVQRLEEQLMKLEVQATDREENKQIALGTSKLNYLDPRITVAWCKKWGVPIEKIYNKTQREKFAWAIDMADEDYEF
Briefly: Inhibition of recombinant human topoisomerase-1 using supercoiled pBR322 DNA as substrate after 45 mins by ethidium bromide staining based gel electrophoresis method. The gist of the method:
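Plasmid relaxation assay: pBR322 DNA with Topo I plus DMSO vehicle, test compound at 1000, 500, 250 or 100 µM, or CPT at 100 µM as control; DNA alone as reference lane; products resolved on gel.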

A further data set concerns MCF7. Briefly: Antiproliferative activity against human MCF7 cells after 72 hrs by MTT assay. Type of data set: functional, cell-based. As to conditions: MCF7, 72 h.
The test system of data set [11] is HepG2. Briefly: Induction of apoptosis in human HepG2 cells assessed as late apoptotic cells at 3 uM after 24 hrs by Annexin V-FITC/propidium iodide staining based flow cytometry (reference value: 1.6%). In kind it is functional. In short, it runs like this:
as §1

The test system of data set [12] is HepG2. Kind of data set: Induction of apoptosis in human HepG2 cells assessed as necrotic cells at 0.75 uM after 24 hrs by Annexin V-FITC/propidium iodide staining based flow cytometry (reference value: 1.18%). In kind it is functional. The gist of the method:
as §1

The test system of data set [13] is HepG2. Briefly: Upregulation of Bax protein expression in human HepG2 cells after 24 hrs by Western blot analysis. In kind it is functional, cell-based. In short, it runs like this: as §2
The subject of data set [14] is HepG2. Kind of data set: Induction of apoptosis in human HepG2 cells assessed as late apoptotic cells at 1.5 uM after 24 hrs by Annexin V-FITC/propidium iodide staining based flow cytometry (reference value: 1.6%). Type of data set: functional. In short, it runs like this: as §1
For data set [15], the system named is HepG2. Kind of data set: Downregulation of Bcl2 protein expression in human HepG2 cells after 24 hrs by Western blot analysis. In kind it is functional, cell-based. In short, it runs like this: as §2
Data set [16] deals with HepG2. Briefly: Induction of apoptosis in human HepG2 cells assessed as early apoptotic cells at 1.5 uM after 24 hrs by Annexin V-FITC/propidium iodide staining based flow cytometry (reference value: 1%). In kind it is functional. The gist of the method:
as §1

The subject of another data set is CNE-2. Briefly: Antiproliferative activity against human CNE2 cells after 72 hrs by MTT assay. In kind it is functional, cell-based. As to conditions: CNE-2, 72 h.
For data set [17], the system named is HepG2. Kind of data set: Induction of apoptosis in human HepG2 cells assessed as live cells at 3 uM after 24 hrs by Annexin V-FITC/propidium iodide staining based flow cytometry (reference value: 96.2%). Type of data set: functional. The gist of the method: as §1
The test system of data set [18] is HepG2. Briefly: Induction of apoptosis in human HepG2 cells assessed as necrotic cells at 1.5 uM after 24 hrs by Annexin V-FITC/propidium iodide staining based flow cytometry (reference value: 1.18%). In kind it is functional. In short, it runs like this:
as §1

The test system of data set [19] is HepG2. Kind of data set: Induction of apoptosis in human HepG2 cells after 24 hrs by Annexin V-FITC/propidium iodide staining based flow cytometry. In kind it is functional, cell-based. In short, it runs like this:
as §1

Another data set relates to CNE. Kind of data set: Antiproliferative activity against human CNE1 cells after 72 hrs by MTT assay. In kind it is functional, cell-based.
Data set [20] deals with HepG2. Kind of data set: Antiproliferative activity against human HepG2 cells after 48 hrs by MTT assay. In kind it is functional, cell-based. As to conditions: HepG2, 48 h. The gist of the method: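 HepG2 exposed to compounds for 48 h; MTT readout; camptothecin positive control; IC50 calculated; mean ± SD of three independent experiments, each in triplicate.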

Consider `COc1ccc2c(c1)c(/C=C1\CC[C@@H]3[C@H]4CCCN5CCC[C@H](CN3C1=O)[C@@H]45)cn2Cc1ccc(OCc2ccccc2)cc1`, for which the Activity in the data set with HepG2 [1] was 78%; in the data set on HepG2 [4] it was 6.71%; in the data set with HepG2 [5], 1.52%; in the data set on HepG2 [6], 87.6%; in the data set with HepG2 [8] it was 3.09%; with Mus musculus, “Non-Toxic”. The Activity is 33.8% in the data set with HepG2 [9]; 7.69% in the data set on HepG2 [11]; 2.58% with HepG2 [12]; “Dose-dependent effect” in the data set with HepG2 [13]; 11.5% in the data set with HepG2 [14]; “Dose-dependent effect” with HepG2 [15]. In addition, the Activity in the data set with HepG2 [16] was 9.49%; with HepG2 [17] it was 57%; with HepG2 [18], 0.94%; in the data set with HepG2 [19] it was “Dose-dependent effect”. The IC50 came out at 0.93 µM with HepG2 [2]; 1.44 µM with HeLa; 1.32 µM in the data set on SMMC-7721; 0.94 µM with MCF7; 1.24 µM with CNE-2; 1.89 µM in the data set on CNE. The compound further gave an IC50 in the data set on HepG2 [20] of 1.96 µM. Also, the TGI result with HepG2 [3] was “Active”. The result in the data set on HepG2 [7] was Active. Moreover, in data set [10], the inhibition result is “Dose-dependent effect”.

As for `O=C1CCC[C@@H]2[C@H]3CCCN4CCC[C@H](CN12)[C@@H]34`, the TGI result in the data set with HepG2 [3] was “inactive”.

With `CC[C@@]1(O)C(=O)OCc2c1cc1n(c2=O)Cc2cc3ccccc3nc2-1` [CAMPTOTHECIN], the IC50 stood at 1.36 µM in the data set on HepG2 [2]; 0.66 µM with HeLa; 1.08 µM with SMMC-7721; 0.42 µM in the data set with MCF7; 0.98 µM with CNE-2; 0.34 µM in the data set with CNE. For the same compound, the IC50 in the data set on HepG2 [20] came out at 6.08 µM.

In the data set on HepG2 [20], `O=C1/C(=C/c2cn(Cc3ccccc3Br)c3ccccc23)CC[C@@H]2[C@H]3CCCN4CCC[C@H](CN12)[C@@H]34` showed an IC50 of 15.4 µM.

In the data set with HepG2 [20], `O=C1/C(=C/c2cccn2Cc2ccc(Cl)cc2)CC[C@@H]2[C@H]3CCCN4CCC[C@H](CN12)[C@@H]34` showed an IC50 of 13.5 µM. This IC50 and that of the compound before are within 1.5-fold of each other.

`O=C1/C(=C/c2cn(Cc3ccc(OCc4ccc(Cl)cc4)cc3)c3ccccc23)CC[C@@H]2[C@H]3CCCN4CCC[C@H](CN12)[C@@H]34`: the IC50 in the data set on HepG2 [20] stood at 6.17 µM.

In the data set on HepG2 [20], `CC(C)(C)c1ccc(Cn2cc(/C=C3\CC[C@@H]4[C@H]5CCCN6CCC[C@H](CN4C3=O)[C@@H]56)c3ccccc32)cc1` gave an IC50 of 4.57 µM.

In general, IC50 refers to the point on the concentration scale where inhibition reaches its midpoint. Low values mean inhibition by little substance, high ones a need for much substance.
